Measurements collected from several papers.
Organism: Staphylococcus aureus
Effect on: microbial growth

SMILES	test	test system	setting	MIC
COC(=O)c1cc(-c2cccc(NC(=O)Nc3cc(OC)ccc3OC)c2)on1	broth dilution	ATCC29213		> 64 µg/mL
C=CCn1c(-c2ccc([N+](=O)[O-])cc2)nc2ccc(C)cc21	broth dilution	ATCC43300 MRSA	drug-resistant strain	64 µg/mL
CN[C@H](CC(C)C)C(=O)N[C@H]1C(=O)N[C@@H](CC(N)=O)C(=O)N[C@H]2C(=O)N[C@H]3C(=O)N[C@H](C(=O)N[C@H](C(=O)O)c4cc(O)cc(O)c4-c4cc3ccc4O)[C@H](O)c3ccc(c(Cl)c3)Oc3cc2cc(c3O[C@@H]2O[C@H](CO)[C@@H](O)[C@H](O)[C@H]2O[C@H]2C[C@](C)(N)[C@H](O)[C@H](C)O2)Oc2ccc(cc2Cl)[C@H]1O	broth dilution	BAA44 MRSA	drug-resistant strain	0.59 µM
O=C(O)c1cn(C2CC2)c2cc(N3CCNCC3)c(F)cc2c1=O	broth dilution	ATCC43300 MRSA	drug-resistant strain	16 µg/mL
CCC(CC)c1cc(CCN2CCCN(Cc3ccc(C(F)(F)F)cc3)CC2)nc(-c2ccncc2)n1		ATCCBAA1720	drug-resistant strain, clinical isolate	6 µg/mL
Cc1ccc2nc(-c3ccc(Cl)cc3)[nH]c2c1	broth dilution	ATCC43300 MRSA	drug-resistant strain	512 µg/mL
CCCCCCCCCCCC(=O)C(F)(F)P(=O)(O)O		ATCC33591 MRSA	drug-resistant strain	> 200 µg/mL
CN[C@H](CC(C)C)C(=O)N[C@H]1C(=O)N[C@@H](CC(N)=O)C(=O)N[C@H]2C(=O)N[C@H]3C(=O)N[C@H](C(=O)N[C@H](C(=O)O)c4cc(O)cc(O)c4-c4cc3ccc4O)[C@H](O)c3ccc(c(Cl)c3)Oc3cc2cc(c3O[C@@H]2O[C@H](CO)[C@@H](O)[C@H](O)[C@H]2O[C@H]2C[C@](C)(N)[C@H](O)[C@H](C)O2)Oc2ccc(cc2Cl)[C@H]1O	broth dilution	ATCCBAA44	drug-resistant strain	1 µg/mL
Cc1ccc2nc(-c3cccnc3)[nH]c2c1	broth dilution	ATCC43300 MRSA	drug-resistant strain	128 µg/mL
COC(=O)c1cc(-c2cccc(NC(=S)Nc3ccccc3Cl)c2)on1	broth dilution	ATCC29213		> 64 µg/mL
CC1=C(C(=O)O)N2C(=O)[C@@H](NC(=O)[C@H](N)C3=CCC=CC3)[C@H]2SC1		USA300		128 µg/mL
COC(=O)c1cc(-c2cccc(NC(=O)Nc3cccc(F)c3)c2)on1	broth dilution	ATCC29213		> 64 µg/mL
CCC1C(=NOCc2cc(-c3ccc(Cl)cc3)no2)CC(c2ccccc2)OC1c1ccccc1 (centres unmarked)	broth dilution	MTCC96	24 h	50 µg/mL
Cc1ccc2nc(-c3ccc([N+](=O)[O-])cc3)n(Cc3ccccc3)c2c1	broth dilution	ATCC43300 MRSA	drug-resistant strain	16 µg/mL
COC(=O)c1cc(-c2cccc(NC(=O)Nc3cccc(C(F)(F)F)c3)c2)on1	broth dilution	ATCC29213		> 64 µg/mL
Fc1cccc(Cl)c1-c1nc2ccccc2[nH]1	broth dilution	ATCC43300 MRSA	drug-resistant strain	128 µg/mL
CCN1CCN(C(=O)Cc2ccc(Nc3ncc(F)c(Nc4ccc(C(=O)Nc5ccccc5Cl)cc4)n3)cc2)CC1		NCTC8325		> 30 µM
CC(c1ccc(Cl)c(Cl)c1)n1cnc2cc3c(cc21)CCC3 (centres unmarked)				3.1 to 6.3 µg/mL
O=C(N[C@H](CO)[C@H](O)c1ccc([N+](=O)[O-])cc1)C(Cl)Cl		USA300		4 µg/mL
O=C(Nc1ccc(Cl)c(C(F)(F)F)c1)N1CCCCC1		NCTC8325		30 µM
